Key:
[1] = target: Neuronal acetylcholine receptor subunit alpha-7 (Homo sapiens, UniProt P36544); test: Displacement of [125]iodoMLA from alpha-7 nAChR
[2] = target: Neuronal acetylcholine receptor; alpha4/beta2 (Rattus norvegicus, UniProt P09483+P12390); test: Displacement of [3H]epibatidine from alpha4beta2 nAChR in rat cerebral cortex; type: tissue-based
Mus musculus [3] = test: Activity in sc dosed mouse by hypothermia test; type: functional
Outline: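 Rectal temperature in mice via thermistor probe inserted 24 mm, read just before and at several times after sc injection of saline or test compound. Change from pretreatment value per mouse. Ambient 21–24 °C. ED50 with 95% confidence limits by unweighted least-squares linear regression.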

Mus musculus [4] = test: Antinociceptive activity in sc dosed mouse by tail-flick method; type: functional
Outline: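 Mouse tail-flick (D'Amour–Smith): tail exposed to heat lamp, latency to flick recorded. Control latency (2–4 s) taken per mouse before treatment, test latency after sc dosing. Response as %MPE = [(test – control)/(maximum latency – control) × 100]. ED50 with 95% confidence limits by unweighted least-squares linear regression.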

Mus musculus [5] = test: Antinociceptive activity in sc dosed mouse by hotplate method; type: functional
Outline: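 Mouse hot-plate at 55.0 °C, animal in 10 cm glass cylinder. Two control latencies ≥10 min apart (normal 8–12 s). End point is jumping or paw licking. Tested 5 min after sc injection across a dose range. Response as %MPE = [(test – control)/(maximum latency – control) × 100]. ED50 with 95% confidence limits by unweighted least-squares linear regression.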

Mus musculus [6] = test: Effect on locomotor activity in sc dosed mouse; type: functional
Outline: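 Spontaneous activity: mice placed in individual photocell cages (28 × 16.5 cm) 5 min after sc dosing of 0.9% saline or test compound. Beam interruptions (two banks of eight cells) counted over the next 10 min.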

Chain of Neuronal acetylcholine receptor subunit alpha-7 (P36544 whole entry): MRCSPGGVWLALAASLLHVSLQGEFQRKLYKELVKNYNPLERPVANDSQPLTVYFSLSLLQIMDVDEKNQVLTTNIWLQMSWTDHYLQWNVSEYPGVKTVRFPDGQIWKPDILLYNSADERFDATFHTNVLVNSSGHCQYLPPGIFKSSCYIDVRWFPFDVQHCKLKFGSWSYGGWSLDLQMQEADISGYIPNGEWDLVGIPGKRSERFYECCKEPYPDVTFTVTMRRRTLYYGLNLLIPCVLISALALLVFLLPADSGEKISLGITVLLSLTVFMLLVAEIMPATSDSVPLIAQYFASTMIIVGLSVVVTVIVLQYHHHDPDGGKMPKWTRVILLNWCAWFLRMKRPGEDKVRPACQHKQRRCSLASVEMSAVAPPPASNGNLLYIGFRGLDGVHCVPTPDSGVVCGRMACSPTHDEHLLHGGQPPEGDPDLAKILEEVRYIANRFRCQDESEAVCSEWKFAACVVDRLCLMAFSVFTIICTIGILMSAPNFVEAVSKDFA
Chain of Neuronal acetylcholine receptor; alpha4/beta2 (P09483 whole entry): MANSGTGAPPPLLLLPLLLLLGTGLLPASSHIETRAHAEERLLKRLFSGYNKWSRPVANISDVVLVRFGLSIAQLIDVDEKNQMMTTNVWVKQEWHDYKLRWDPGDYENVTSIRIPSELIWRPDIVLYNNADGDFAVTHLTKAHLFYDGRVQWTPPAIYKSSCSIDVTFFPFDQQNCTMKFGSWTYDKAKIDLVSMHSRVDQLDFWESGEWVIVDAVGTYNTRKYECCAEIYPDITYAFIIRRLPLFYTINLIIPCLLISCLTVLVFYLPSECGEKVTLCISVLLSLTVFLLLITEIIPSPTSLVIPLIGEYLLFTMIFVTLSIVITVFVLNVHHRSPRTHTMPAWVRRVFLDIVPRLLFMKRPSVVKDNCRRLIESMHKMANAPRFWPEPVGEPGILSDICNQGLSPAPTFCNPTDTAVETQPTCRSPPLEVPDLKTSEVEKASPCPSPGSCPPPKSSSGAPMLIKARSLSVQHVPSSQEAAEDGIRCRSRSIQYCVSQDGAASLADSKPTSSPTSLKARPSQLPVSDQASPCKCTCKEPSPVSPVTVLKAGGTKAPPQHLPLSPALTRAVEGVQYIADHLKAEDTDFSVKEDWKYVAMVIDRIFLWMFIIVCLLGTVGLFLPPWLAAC
Chain of Neuronal acetylcholine receptor; alpha4/beta2 (P12390 whole entry): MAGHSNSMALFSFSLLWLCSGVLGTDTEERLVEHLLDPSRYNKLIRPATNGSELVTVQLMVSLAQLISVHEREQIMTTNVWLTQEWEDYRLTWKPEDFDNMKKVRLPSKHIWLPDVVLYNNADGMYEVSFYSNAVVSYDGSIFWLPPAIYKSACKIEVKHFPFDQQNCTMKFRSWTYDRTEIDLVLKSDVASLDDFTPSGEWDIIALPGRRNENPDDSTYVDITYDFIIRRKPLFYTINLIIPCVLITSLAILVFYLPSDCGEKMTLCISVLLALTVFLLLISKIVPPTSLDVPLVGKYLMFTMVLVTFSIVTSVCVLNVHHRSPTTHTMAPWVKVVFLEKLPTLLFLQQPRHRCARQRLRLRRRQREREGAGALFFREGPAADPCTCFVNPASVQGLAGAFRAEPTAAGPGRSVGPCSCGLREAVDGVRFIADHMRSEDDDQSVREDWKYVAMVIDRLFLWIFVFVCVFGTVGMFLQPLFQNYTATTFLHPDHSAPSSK

Structure (SMILES) | Ki [1] [nM] | Ki [2] [nM] | ED50 (Mus musculus [3]) [mg/kg] | ED50 (Mus musculus [4]) [mg/kg] | ED50 (Mus musculus [5]) [mg/kg] | ED50 (Mus musculus [6]) [mg/kg]
Clc1ccc([C@H]2CC3CCC2[C@@H]3NCc2ccccc2)cn1 (relative stereo) | > 200 | > 1000 |  |  |  | 
Cl.Cl.Cl.N[C@H]1C2CCC1[C@@H](c1ccc(Cl)nc1)C2 (relative stereo) | > 700 | 8.2 | 3.4 | 4.5 | 2.9 | 
Clc1ccc([C@H]2CC3CCC2[C@H]3NCc2ccccc2)cn1 (relative stereo) | > 700 | > 1000 |  |  |  | 
Cl.N[C@@H]1C2CCC1[C@@H](c1ccc(Cl)nc1)C2 (relative stereo) | > 700 | 10.9 | 2.3 | 4.5 | 4.4 | 1.1
Cl.Clc1ccc([C@H]2CC3CCC2N3)cn1 (some centres undefined) [EPIBATIDINE HYDROCHLORIDE] | 198 |  | 0.004 | 0.006 | 0.004 | 0.001
CN1CCC[C@H]1c1cccnc1.Cl [NICOTINE HYDROCHLORIDE] |  |  | 1 | 1.3 | 0.65 | 0.5
